pIC50: −log10 of the molar value.
Key:
Thromboxane-A synthase = biological target: T1, Thromboxane-A synthase (Rattus norvegicus, UniProt P49430); assay: In vitro inhibition of thromboxane B2 production in rat whole blood.; type: functional, tissue-based
T1 sequence (P49430 whole entry): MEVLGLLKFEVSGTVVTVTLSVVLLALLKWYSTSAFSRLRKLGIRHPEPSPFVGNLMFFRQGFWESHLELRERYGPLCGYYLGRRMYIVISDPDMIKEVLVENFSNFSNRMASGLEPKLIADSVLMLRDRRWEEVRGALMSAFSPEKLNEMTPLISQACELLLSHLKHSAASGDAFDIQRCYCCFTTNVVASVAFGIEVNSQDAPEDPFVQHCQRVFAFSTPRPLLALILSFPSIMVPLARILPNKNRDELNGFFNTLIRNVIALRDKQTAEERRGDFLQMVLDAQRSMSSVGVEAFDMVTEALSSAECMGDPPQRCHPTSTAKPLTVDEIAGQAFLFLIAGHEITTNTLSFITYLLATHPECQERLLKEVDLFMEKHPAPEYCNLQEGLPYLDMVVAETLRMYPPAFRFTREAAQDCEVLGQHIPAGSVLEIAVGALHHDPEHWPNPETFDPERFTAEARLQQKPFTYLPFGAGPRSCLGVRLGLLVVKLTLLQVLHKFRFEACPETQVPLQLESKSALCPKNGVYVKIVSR

Cavia porcellus [1] = species: Cavia porcellus; assay: Inhibition of K+ induced contractions of the isolated guinea pig ileum.; type: functional
Cavia porcellus [2] = species: Cavia porcellus; assay: Tested for [Ca2+] antagonism in guinea pig ileum; type: functional
Outline: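 Screening preparation under 1 g tension; isometric contractions to 60 mM KCl elicited at 15-min intervals without and with increasing compound concentrations. IC50 (concentration inhibiting the KCl response by 50%) from least-squares regression.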

Cavia porcellus [3] = species: Cavia porcellus; assay: Tested for [Ca2+] antagonism in guinea pig atria; type: functional
Outline: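 Male guinea pig (0.5–0.8 kg) spontaneously beating atria in oxygenated (95% O2/5% CO2) Locke solution at 37 °C under 1 g preload, rested 60 min. Compounds added cumulatively with 30 min contact per concentration. Isometric contraction recorded; IC25 from computerized regression analysis.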

Cavia porcellus [4] = species: Cavia porcellus; assay: Tested for [Ca2+] antagonism in guinea pig right ventricle; type: functional; conditions: Heart right ventricle
Outline: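 Male guinea pig (0.5–0.8 kg) right ventricular strips (10 × 2 mm) in oxygenated Tyrode at 29 °C, 1 g preload. Electrically paced (3 ms, 2 Hz) for 60 min, depolarized with 22 mM KCl, then contractility restored with 10 μM histamine at 0.2 Hz pacing. Isometric contraction recorded; IC50 from computerized regression analysis.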

Oryctolagus cuniculus = species: Oryctolagus cuniculus; assay: Tested for [Ca2+] antagonism in rabbit renal artery; type: functional
Outline: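 Isolated renal artery under 1 g tension; isometric contractions to 60 mM KCl repeated at 30 min intervals without and with increasing concentrations of test compound or nifedipine as reference. IC50 from the concentration–response.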

Row | pIC50 (Thromboxane-A synthase) | pIC50 (Cavia porcellus [1]) | SMILES | pIC50 (Cavia porcellus [2]) | IC25 (Cavia porcellus [3]) [nM] | pIC50 (Cavia porcellus [4]) | pIC50 (Oryctolagus cuniculus)
1 | 6.59 | < 5.00 | CO/C(O)=C1\C(C)=NC(C)=C(C(C)=O)C1c1cccc(-n2ccnc2)c1 (centres undefined) | – | – | – | –
2 | 6.66 | 7.30 | CCO/C(O)=C1\C(C)=NC(C)=C(C(=O)OCCN(C)Cc2ccccc2)C1c1cccc(-n2ccnc2)c1 (centres undefined) | – | – | – | –
3 | 6.77 | 7.22 | CCOC(=O)C1=C(C)N=C(C)/C(=C(/O)OCC)C1c1cccc(-n2ccnc2)c1 (centres undefined) | 7.21 | 94.2 | 5.67 | 6.95
4 | 6.55 | 7.00 | CCOC(=O)C1=C(C)N=C(C)/C(=C(/O)OCC)C1c1cccc(-c2cccnc2)c1 (centres undefined) | – | – | – | –
5 | 6.14 | 5.78 | CCOC(=O)C1=C(C)N=C(C)/C(=C(/O)OCC)C1c1cccc(Cn2ccnc2)c1 (centres undefined) | – | – | – | –
6 | 6.62 | 6.59 | CCO/C(O)=C1\C(C)=NC(C)=C(C(=O)OC)C1c1cccc(-n2ccnc2)c1 (centres undefined) | – | – | – | –
7 | 6.57 | 6.07 | COC(=O)C1=C(C)N=C(C)/C(=C(/O)OC)C1c1cccc(-n2ccnc2)c1 (centres undefined) | – | – | – | –
8 | 6.19 | 5.05 | CCOC(=O)C1=C(C)N(C)C(C)=C(C(=O)OCC)C1c1cccc(-n2ccnc2)c1 | – | – | – | –

Further lines, the compound ahead of its results:

Row | SMILES | pIC50 (Thromboxane-A synthase) | pIC50 (Cavia porcellus [1]) | pIC50 (Cavia porcellus [2]) | IC25 (Cavia porcellus [3]) [nM] | pIC50 (Cavia porcellus [4]) | pIC50 (Oryctolagus cuniculus)
9 | CCOC(=O)C1=C(C)N=C(C)/C(=C(/O)OCC)C1c1ccccc1-n1ccnc1 (centres undefined) | < 6.00 | 6.34 | – | – | – | –
10 | CCO/C(O)=C1\C(C)=NC(C)=C(C(=O)O)C1c1cccc(-n2ccnc2)c1 (centres undefined) | < 6.00 | 5.71 | – | – | – | –
11 | CC1=NC(C)=C(C(=O)OCC(C)C)C(c2cccc(-c3cccnc3)c2)/C1=C(\O)OCC(C)C (centres undefined) | < 6.00 | 5.82 | – | – | – | –
12 | CCO/C(O)=C1\C(C)=NC(C)=C(C(=O)OCCN(C)Cc2ccccc2)C1c1cccc(-c2cccnc2)c1 (centres undefined) | < 6.00 | 7.22 | – | – | – | –
13 | CCOC(=O)C1=C(CC)N=C(CC)/C(=C(/O)OCC)C1c1cccc(-n2ccnc2)c1 (centres undefined) | < 6.00 | 6.01 | – | – | – | –
14 | CCO/C(O)=C1\C(COC)=NC(C)=C(C(=O)OC)C1c1cccc(-n2ccnc2)c1 (centres undefined) | 6.40 | 5.71 | – | – | – | –
15 | CCOC(=O)C1=C(C)N=C(C)/C(=C(/O)OCC)C1c1ccc(-n2ccnc2)cc1 (centres undefined) | < 6.00 | 4.64 | – | – | – | –
16 | CCOC(=O)c1c(C)nc(C)c(C(=O)OCC)c1-c1cccc(-n2ccnc2)c1 | < 6.00 | < 5.00 | – | – | – | –
17 | CCO/C(O)=C1\C(COCCN)=NC(C)=C(C(=O)OC)C1c1cccc(-n2ccnc2)c1 (centres undefined) | 6.52 | 5.63 | – | – | – | –
18 | COC(=O)C1=C(C)NC(C)=C(C(=O)OC)C1c1ccccc1[N+](=O)[O-] [NIFEDIPINE] | < 5.00 | 8.40 | 8.33 | 31.5 | 7.24 | 8.16

Reference: ChEMBL document CHEMBL1126839, “Imidazol-1-yl and pyridin-3-yl derivatives of 4-phenyl-1,4-dihydropyridines combining Ca2+ antagonism and thromboxane A2 synthase inhibition” (J Med Chem, 1993)
